Data on 4 molecules can be found in ChEMBL document CHEMBL3600382, “A-ring substituted 17β-arylsulfonamides of 17β-aminoestra-1,3,5(10)-trien-3-ol as highly potent reversible inhibitors of steroid sulfatase” (Bioorg Med Chem, 2015).

In test [1] the target is T1, Steryl-sulfatase (Homo sapiens, UniProt P08842).
T1 sequence (P08842 whole entry): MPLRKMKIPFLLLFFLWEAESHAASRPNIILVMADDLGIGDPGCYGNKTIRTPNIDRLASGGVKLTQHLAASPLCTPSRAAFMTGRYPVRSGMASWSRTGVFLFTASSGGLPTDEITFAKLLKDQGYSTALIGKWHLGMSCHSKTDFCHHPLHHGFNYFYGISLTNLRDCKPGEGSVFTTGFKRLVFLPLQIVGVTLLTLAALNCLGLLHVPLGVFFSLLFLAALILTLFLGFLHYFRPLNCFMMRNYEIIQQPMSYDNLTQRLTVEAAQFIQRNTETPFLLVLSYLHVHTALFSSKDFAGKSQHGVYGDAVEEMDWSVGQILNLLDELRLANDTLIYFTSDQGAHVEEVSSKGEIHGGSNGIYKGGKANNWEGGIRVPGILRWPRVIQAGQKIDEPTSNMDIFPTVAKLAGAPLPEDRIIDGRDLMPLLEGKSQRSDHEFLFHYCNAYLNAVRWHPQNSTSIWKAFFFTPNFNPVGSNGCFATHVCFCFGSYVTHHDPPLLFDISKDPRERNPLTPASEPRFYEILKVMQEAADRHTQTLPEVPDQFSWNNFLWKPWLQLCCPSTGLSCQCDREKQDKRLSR
The test can be described thus: Reversible inhibition of STS (unknown origin) using 4-MUS as substrate measured over 10 mins by fluorescence assay. Conditions: read-out: Ki(app). The procedure, abridged: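 Purified STS at 10 nM final with 200 µM 4-MUS in 0.1 M Tris-HCl pH 7.0 (enzyme stock contained Triton X-100). Eleven inhibitor levels, 5 nM–5 µM, were added from DMSO/buffer. 4-Methylumbelliferone fluorescence (ex 360, em 460 nm) was followed for 10 min at 24 °C, in quadruplicate, with no-enzyme controls. Vi/V0 initial rates were fitted for IC50. K_i^app was the IC50-vs-[E]T intercept at 10–80 nM STS.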

Test [2] deals with MCF7. The test can be described thus: Cytotoxicity against human MCF7 cells assessed as inhibition of cell growth at 10 uM after 96 hrs by Cell Titer 96 Aqueous One solution Cell proliferation assay relative to control. The test is classed as functional. Conditions: MCF7, 96 h, read-out: GI.
For a further test, the system named is U-251. The test can be described thus: Cytotoxicity against human U251 cells. The test is classed as functional.
Another test deals with SF-539. The test can be described thus: Cytotoxicity against human SF539 cells. The test is classed as functional.
A further test deals with NCI-H23. The test can be described thus: Cytotoxicity against human NCI-H23 cells. The class given is functional.
In the next test the test system is SNB-75. The test can be described thus: Cytotoxicity against human SNB75 cells. The class given is functional.
In another test the test system is NCI-H226. The test can be described thus: Cytotoxicity against human NCI-H226 cells. The test is classed as functional.
A further test has as its system COLO 205. The test can be described thus: Cytotoxicity against human COLO205 cells. The test is classed as functional.
Test [3] can be described thus: Cytotoxicity against human EKVX cells. The test is classed as functional.
The subject of the next test is HT-29. The test can be described thus: Cytotoxicity against human HT-29 cells. The class given is functional.
A further test relates to MOLT-4. The test can be described thus: Cytotoxicity against human MOLT4 cells. The class given is functional.
The next test relates to SK-MEL-2. The test can be described thus: Cytotoxicity against human SK-MEL-2 cells. The class given is functional.
In the next test the test system is A549. The test can be described thus: Cytotoxicity against human A549 cells. The class given is functional.
The test system of a further test is UACC-257. The test can be described thus: Cytotoxicity against human UACC257 cells. The class given is functional.
The subject of a further test is T47D. The test can be described thus: Cytotoxicity against human T47D cells. The test is classed as functional.
Another test deals with MDA-MB-435. The test can be described thus: Cytotoxicity against human MDA-MB-435 cells. The class given is functional.
The subject of another test is M14. The test can be described thus: Cytotoxicity against human M14 cells. The class given is functional.
A further test concerns PC-3. The test can be described thus: Cytotoxicity against human PC3 cells. The test is classed as functional.
The next test has as its system SK-OV-3. The test can be described thus: Cytotoxicity against human SKOV3 cells. The test is classed as functional.
A short description of test [4]: Cytotoxicity against human Hs578T cells. The class given is functional. Conditions: Hs-578T.
For the next test, the system named is IGROV-1. The test can be described thus: Cytotoxicity against human IGROV1 cells. The test is classed as functional.
The test system of the next test is NCI-H460. The test can be described thus: Cytotoxicity against human NCI-H460 cells. The class given is functional.
The test system of another test is SR. The test can be described thus: Cytotoxicity against human SR cells. The test is classed as functional.
The subject of the next test is RXF 393. The test can be described thus: Cytotoxicity against human RXF393 cells. The class given is functional.
The test system of the next test is TK-10. The test can be described thus: Cytotoxicity against human TK10 cells. The test is classed as functional.
The test system of another test is 786-0. The test can be described thus: Cytotoxicity against human 786-0 cells. The class given is functional.
A further test concerns LOX IMVI. The test can be described thus: Cytotoxicity against human LOXIMVI cells. The test is classed as functional.
The test system of a further test is SF-295. The test can be described thus: Cytotoxicity against human SF295 cells. The test is classed as functional.
In another test the test system is MDA-MB-468. The test can be described thus: Cytotoxicity against human MDA-MB-468 cells. The class given is functional.
For the next test, the system named is OVCAR-5. The test can be described thus: Cytotoxicity against human OVCAR5 cells. The test is classed as functional.
The next test has as its system UACC-62. The test can be described thus: Cytotoxicity against human UACC62 cells. The class given is functional.
Another test concerns MDA-MB-231. The test can be described thus: Cytotoxicity against human MDA-MB-231 cells. The test is classed as functional.
The subject of the next test is OVCAR-8. The test can be described thus: Cytotoxicity against human OVCAR8 cells. The class given is functional.
A further test has as its system OVCAR-3. The test can be described thus: Cytotoxicity against human OVCAR3 cells. The class given is functional.
The test system of another test is KM12. The test can be described thus: Cytotoxicity against human KM12 cells. The test is classed as functional.
Test [5] can be described thus: Cytotoxicity against human NCI-ADR-RES cells. The class given is functional.
Another test has as its system CAKI-1. The test can be described thus: Cytotoxicity against human Caki1 cells. The class given is functional.
Test [6] addresses T1, Steryl-sulfatase. The test can be described thus: Inhibition of STS (unknown origin) using 4-MUS as substrate measured over 10 mins by fluorescence assay. The procedure, abridged:
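Purified STS (10 nM final) in 0.1 M Tris-HCl pH 7.0 containing Triton X-100, 4-MUS 200 µM final, and inhibitor at eleven concentrations (5 nM–5 µM). Ex 360/em 460 fluorescence read over 10 min at 24 °C, in quadruplicate, with no-enzyme controls. Vi/V0 from initial rates fit to a slope-factor equation. For tight binders, Ki app is the y-intercept of IC50 vs [E] (10–80 nM).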

The subject of another test is RPMI-8226. The test can be described thus: Cytotoxicity against human RPMI8226 cells. The class given is functional.
Test [7] concerns MCF7. The test can be described thus: Cytotoxicity against human MCF7 cells. The class given is functional.
The next test relates to SN12C. The test can be described thus: Cytotoxicity against human SN12C cells. The test is classed as functional.
The subject of a further test is BT-549. The test can be described thus: Cytotoxicity against human BT549 cells. The test is classed as functional.
Another test relates to HOP-92. The test can be described thus: Cytotoxicity against human HOP92 cells. The test is classed as functional.
Another test relates to SK-MEL-5. The test can be described thus: Cytotoxicity against human SK-MEL-5 cells. The class given is functional.
The test system of another test is A498. The test can be described thus: Cytotoxicity against human A498 cells. The class given is functional.
For a further test, the system named is CCRF-CEM. The test can be described thus: Cytotoxicity against human CCRF-CEM cells. The class given is functional.
For the next test, the system named is ACHN. The test can be described thus: Cytotoxicity against human ACHN cells. The test is classed as functional.
The subject of a further test is HCC 2998. The test can be described thus: Cytotoxicity against human HCC2998 cells. The test is classed as functional.
Another test deals with SF-268. The test can be described thus: Cytotoxicity against human SF268 cells. The test is classed as functional.
The subject of another test is SW-620. The test can be described thus: Cytotoxicity against human SW620 cells. The class given is functional.
A further test relates to HL-60(TB). The test can be described thus: Cytotoxicity against human HL-60(TB) cells. The test is classed as functional.

With `C[C@]12CC[C@@H]3c4ccc(O)c(F)c4CC[C@H]3[C@@H]1CC[C@@H]2NS(=O)(=O)c1cccc(C(F)(F)F)c1`, the Ki at Steryl-sulfatase [1] amounted to 2.5 nM.

Take `C[C@]12CC[C@@H]3c4ccc(O)cc4CC[C@H]3[C@@H]1CC[C@@]2(O)Cc1ccccc1`: the inhibition of growth at 10 µM in the test on MCF7 [2] was 51%.

As to `C[C@]12CC[C@@H]3c4ccc(O)c([N+](=O)[O-])c4CC[C@H]3[C@@H]1CC[C@@H]2NS(=O)(=O)c1cccc(C(F)(F)F)c1`, the 50% growth inhibitory concentration (GI50) in the test on U-251, with SF-539, with NCI-H23, with SNB-75, in the test on NCI-H226 and in the test with COLO 205 was 1000 nM in each case. Moreover, the concentration for 50% growth inhibition (GI50) (in [3]; in the test with HT-29; in the test on MOLT-4; with SK-MEL-2; with A549; with UACC-257) was 1000 nM each time. Besides, the GI50 in the test with T47D was 1800 nM; in the test on MDA-MB-435, 1000 nM; with M14, 1000 nM; with PC-3, 1000 nM; in the test on SK-OV-3, 1000 nM; in test [4] it was 2200 nM. For the same molecule, the GI50 in the test with IGROV-1, in the test with NCI-H460, in the test on SR, in the test with RXF 393, in the test on TK-10 and with 786-0 was 1000 nM each time. In addition, the concentration for 50% growth inhibition (GI50) in the test on LOX IMVI was found to be 1000 nM; in the test on SF-295, 1000 nM; with MDA-MB-468 it was 2700 nM; in the test on OVCAR-5, 1000 nM; in the test with UACC-62 it was 1000 nM; with MDA-MB-231 it was 1900 nM. For the same molecule, the concentration for 50% growth inhibition (GI50) (in the test on OVCAR-8; in the test with OVCAR-3; with KM12; in test [5]; in the test on CAKI-1; with RPMI-8226) was 1000 nM each time. Besides, the concentration for 50% growth inhibition (GI50) in the test on MCF7 [7] was 1800 nM; with SN12C, 1000 nM; in the test with BT-549, 1900 nM; with HOP-92 it was 1000 nM; with SK-MEL-5, 1000 nM; with A498 it was 1000 nM. The GI50 in the test on CCRF-CEM, in the test with ACHN, with HCC 2998, in the test with SF-268, with SW-620 and with HL-60(TB) was 1000 nM in each case. Half-maximal inhibition on Steryl-sulfatase [6] (IC50) required 11 nM.

As for `C[C@]12CC[C@@H]3c4ccc(O)c([N+](=O)[O-])c4CC[C@H]3[C@@H]1CC[C@@H]2NS(=O)(=O)c1ccc(-c2ccccc2)cc1`, the Ki on Steryl-sulfatase [1] came out at 1 nM.
